From ChEMBL document CHEMBL5058577, “EUbOPEN Chemogenomics Library 2 (Multiplex)” (2022)

Test system: HEK-293T
Experiment: Multiplex assay against HEK293T
Type: toxicity, cell-based
Details: human
Outline: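 Tubulin, mitochondrial-mass and membrane-permeability phenotypes are per cents of healthy-nucleus cells. Cells were gated by CellPathfinder machine learning into Hoechst high-intensity objects or normal cells, normal cells into healthy, pyknosed or fragmented nuclei, and pyknosed cells into mitotic or apoptotic. Before that, live cells stained at seeding with Hoechst33342, BioTracker Green Microtubule Cytoskeleton Dye, MitoTracker Red and Annexin V Alexa Fluor 680 were imaged on a CQ1 microscope at 37°C and 5% CO2 after compound addition.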

[1] = 12 h, 1 µM, compound concentration 1 uM, replicate 1
[2] = 12 h, 1 µM, compound concentration 1 uM, replicate 2
[3] = 12 h, 10 µM, compound concentration 10 uM, replicate 1
[4] = 12 h, 10 µM, compound concentration 10 uM, replicate 2
[5] = 24 h, 1 µM, compound concentration 1 uM, replicate 1
[6] = 24 h, 1 µM, compound concentration 1 uM, replicate 2
[7] = 24 h, 10 µM, compound concentration 10 uM, replicate 1
[8] = 24 h, 10 µM, compound concentration 10 uM, replicate 2
[9] = 48 h, 1 µM, compound concentration 1 uM, replicate 1
[10] = 48 h, 1 µM, compound concentration 1 uM, replicate 2
[11] = 48 h, 10 µM, compound concentration 10 uM, replicate 1
[12] = 48 h, 10 µM, compound concentration 10 uM, replicate 2

## CCCCC1=NC2(CCCC2)C(=O)N1Cc1ccc(-c2ccccc2-c2nnn[nH]2)cc1 [IRBESARTAN]
[1]
  Population Apoptotic (%): 24%
  Population Fragmented Nuclei (%): 9%
  Population Healthy Nuclei (%): 79%
  Population Hoechst High Intensity Objects (%): 9%
  Population Membrane Permeable-Phenotype (%): 0%
  Population Mitochondria Different-Phenotype (%): 34%
  Population Mitotic Cells (%): 75%
  Population Normal (%): 91%
  Population Pyknosed Nuclei (%): 10%
  Population Tubulin-Different-Phenotype (%): 17%
  Total Cell Count: 500
[2]
  Population Apoptotic (%): 28%
  Population Fragmented Nuclei (%): 8%
  Population Healthy Nuclei (%): 78%
  Population Hoechst High Intensity Objects (%): 4%
  Population Mitochondria Different-Phenotype (%): 63%
  Population Mitotic Cells (%): 71%
  Population Normal (%): 95%
  Population Pyknosed Nuclei (%): 12%
  Population Tubulin-Different-Phenotype (%): 20%
  Total Cell Count: 353
[3]
  Population Apoptotic (%): 50%
  Population Fragmented Nuclei (%): 7%
  Population Healthy Nuclei (%): 70%
  Population Hoechst High Intensity Objects (%): 5%
  Population Membrane Permeable-Phenotype (%): 2%
  Population Mitochondria Different-Phenotype (%): 46%
  Population Mitotic Cells (%): 50%
  Population Normal (%): 94%
  Population Pyknosed Nuclei (%): 22%
  Population Tubulin-Different-Phenotype (%): 50%
  Total Cell Count: 219
[4]
  Population Apoptotic (%): 56%
  Population Fragmented Nuclei (%): 6%
  Population Healthy Nuclei (%): 78%
  Population Hoechst High Intensity Objects (%): 13%
  Population Membrane Permeable-Phenotype (%): 0%
  Population Mitochondria Different-Phenotype (%): 66%
  Population Mitotic Cells (%): 43%
  Population Normal (%): 86%
  Population Pyknosed Nuclei (%): 15%
  Population Tubulin-Different-Phenotype (%): 33%
  Total Cell Count: 351
[5]
  Population Apoptotic (%): 31%
  Population Fragmented Nuclei (%): 9%
  Population Healthy Nuclei (%): 79%
  Population Hoechst High Intensity Objects (%): 4%
  Population Membrane Permeable-Phenotype (%): 0%
  Population Mitochondria Different-Phenotype (%): 24%
  Population Mitotic Cells (%): 68%
  Population Normal (%): 95%
  Population Pyknosed Nuclei (%): 10%
  Population Tubulin-Different-Phenotype (%): 15%
  Total Cell Count: 625
[6]
  Population Apoptotic (%): 34%
  Population Healthy Nuclei (%): 80%
  Population Hoechst High Intensity Objects (%): 7%
  Population Mitochondria Different-Phenotype (%): 45%
  Population Mitotic Cells (%): 65%
  Population Normal (%): 92%
  Population Pyknosed Nuclei (%): 9%
  Population Tubulin-Different-Phenotype (%): 14%
  Total Cell Count: 456
[7]
  Population Apoptotic (%): 27%
  Population Fragmented Nuclei (%): 6%
  Population Healthy Nuclei (%): 77%
  Population Hoechst High Intensity Objects (%): 3%
  Population Membrane Permeable-Phenotype (%): 1%
  Population Mitochondria Different-Phenotype (%): 37%
  Population Mitotic Cells (%): 72%
  Population Normal (%): 96%
  Population Pyknosed Nuclei (%): 15%
  Population Tubulin-Different-Phenotype (%): 32%
  Total Cell Count: 287
[8]
  Population Apoptotic (%): 41%
  Population Fragmented Nuclei (%): 11%
  Population Hoechst High Intensity Objects (%): 10%
  Population Membrane Permeable-Phenotype (%): 0%
  Population Mitochondria Different-Phenotype (%): 49%
  Population Mitotic Cells (%): 58%
  Population Normal (%): 89%
  Population Pyknosed Nuclei (%): 11%
  Population Tubulin-Different-Phenotype (%): 22%
  Total Cell Count: 434
[9]
  Population Apoptotic (%): 29%
  Population Fragmented Nuclei (%): 11%
  Population Healthy Nuclei (%): 81%
  Population Hoechst High Intensity Objects (%): 3%
  Population Membrane Permeable-Phenotype (%): 0%
  Population Mitochondria Different-Phenotype (%): 21%
  Population Mitotic Cells (%): 70%
  Population Normal (%): 96%
  Population Pyknosed Nuclei (%): 7%
  Population Tubulin-Different-Phenotype (%): 15%
  Total Cell Count: 958
[10]
  Population Apoptotic (%): 23%
  Population Fragmented Nuclei (%): 9%
  Population Healthy Nuclei (%): 84%
  Population Hoechst High Intensity Objects (%): 2%
  Population Membrane Permeable-Phenotype (%): 1%
  Population Mitochondria Different-Phenotype (%): 19%
  Population Mitotic Cells (%): 76%
  Population Normal (%): 97%
  Population Pyknosed Nuclei (%): 6%
  Population Tubulin-Different-Phenotype (%): 8%
  Total Cell Count: 705
[11]
  Population Apoptotic (%): 25%
  Population Fragmented Nuclei (%): 15%
  Population Healthy Nuclei (%): 75%
  Population Hoechst High Intensity Objects (%): 1%
  Population Membrane Permeable-Phenotype (%): 0%
  Population Mitochondria Different-Phenotype (%): 21%
  Population Mitotic Cells (%): 75%
  Population Normal (%): 98%
  Population Pyknosed Nuclei (%): 9%
  Population Tubulin-Different-Phenotype (%): 15%
  Total Cell Count: 473
[12]
  Population Apoptotic (%): 46%
  Population Fragmented Nuclei (%): 12%
  Population Healthy Nuclei (%): 80%
  Population Hoechst High Intensity Objects (%): 3%
  Population Mitochondria Different-Phenotype (%): 26%
  Population Mitotic Cells (%): 53%
  Population Normal (%): 96%
  Population Pyknosed Nuclei (%): 6%
  Total Cell Count: 684
